From paper PMC11827156 (Malaria Journal, 2025)
Entries after “also recorded” stand apart in the source; their conditions may differ. Where two headings read alike, the source gives them in different places. Each block holds one compound with its values, some of them ahead of it.

Experiments:
P. falciparum = conditions: read-out: IC50, antimalarial activity; cited from earlier work
P. falciparum 3D7 [1] = format: cell-based, Plasmodium falciparum
[2] = system: Plasmodium falciparum 3D7; test: Drug effects on erythrocytic cycle phases in synchronized cultures; format: cell-based; conditions: for ring phase parasites at the 36 h time point / parasitaemia at the 36 h time point: 150 nM added 12 h after synchronization, n = 3; for ring phase parasites at the 36 h time point: % parasitaemia; for parasites developed into schizonts at the 24 h time point: added at 0 h, control 18%
Outline: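 Sorbitol-synchronized P. falciparum 3D7 at 1% parasitaemia and 2% haematocrit received test compound (150 nM), chloroquine (150 nM) or 0.1% DMSO at 0, 12 or 24 h post-synchronization. Samples were taken at 12, 24, 36 and 48 h and stained for 30 min in HEPES-buffered Hank's with 1 µM Hoechst and […] thiazole orange. Flow cytometry gated rings, trophozoites and schizonts on DNA/RNA signal. Data are mean ± SD from one triplicate experiment.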

[3] = system: knockout parasites (PfSR25−); conditions: cited from earlier work
[4] = target: P. falciparum PfSR25− (serpentine receptor 25 knockout strain); test: Comparative IC50 screening, 3D7 versus serpentine receptor 25 knockout strain; format: cell-based, Plasmodium falciparum; conditions: 72 h, 0.0019–2 µM, Student's t test
Outline: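 Asynchronous 3D7 and PfSR25− cultures (37 °C, 90% N2/5% O2/5% CO2) at 0.3% parasitaemia and 2% haematocrit were exposed for 72 h to eleven final concentrations. Controls were 0.13% DMSO and chloroquine 0.2441–250 nM. Cells were stained with SYBR Green-I (1:10,000) plus MitoTracker Deep Red (50 nM) for 20 min at 37 °C and read by flow cytometry. Survival was taken relative to DMSO, in triplicate over three experiments. IC50 ± SEM came from dose–response curves.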

P. falciparum Dd2 = conditions: 2 µM; cited from earlier work
P. falciparum 3D7 [5] = format: cell-based, Plasmodium falciparum; conditions: 2.5 nM compound alone, 48 h
P. falciparum 3D7 [6] = test: Competition of TCAMS compounds; format: cell-based, Plasmodium falciparum; conditions: for effect on the increase in parasitaemia promoted by melatonin: 2.5 nM compound with 100 nM melatonin; for effect on the increase in parasitaemia promoted by melatonin / effect on the increase in parasitaemia promoted by serotonin: 48 h; for effect on the increase in parasitaemia promoted by serotonin: 2.5 nM compound with 250 nM serotonin; for classification on the serotonin/melatonin pathway in the parasite: from effects in presence and absence of serotonin or melatonin
Outline: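 Asynchronous P. falciparum 3D7 cultures (1% parasitaemia, 2% haematocrit) were given 2.5 nM test compound with or without 250 nM serotonin or 100 nM melatonin. Incubation was 48 h at 37 °C under mixed gas, with a DMSO solvent control. Cells were stained with SYBR Green-I (1:10,000) and MitoTracker Deep Red (50 nM) for 20 min at 37 °C, then parasitaemia was read by flow cytometry. Survival is relative to solvent; triplicate, 3 independent experiments.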

HEK293 cells = test: Cytotoxicity of the compounds in HEK293 cells; format: cell-based, human; conditions: MTT, 72 h, 0.0019–2 µM; for CC50: read-out: CC50 nM HEK293
Outline: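 HEK293 cells (passages 7–12, grown in DMEM with 10% FBS and penicillin/streptomycin at 37 °C, 5% CO₂) were trypsinized and seeded at 10^4 cells/well. They were exposed to test compound or DMSO vehicle for 72 h. MTT (5 mg/mL reagent) was then added for 3 h, and the formazan was dissolved in DMSO. Absorbance was read at 570 nm and dose–response curves were fitted. Each condition was run in triplicate in 3 independent experiments.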

[7] = Plasmodium falciparum, 3D7, 72 h, read-out: IC50 (nM) 3D7, Table 1, asynchronous culture, 72 h, 0.0019–2 µM, ± standard error of the mean
[8] = read-out: IC50 (nM) 3D7, Table 1, asynchronous culture, 72 h, 0.0019–2 µM, ± standard error of the mean

Structure (SMILES): CCCN(CCC)C1CCc2cccc(O)c2C1 (stereo not drawn) [8-OH-DPAT, 8-hydroxy-N-(di-n-propyl)-aminotetralin]
IC50 (P. falciparum): 400 nM

IC50 (P. falciparum 3D7 [1]; [7]): 11.3 ± 0.7 nM
Structure (SMILES): CCN(CC)CCCC(C)Nc1ccnc2cc(Cl)ccc12 (stereo not drawn) [Chloroquine, reference compound]
ring phase parasites at the 36 h time point [2]: 0.30 ± 0.17%
parasitaemia at the 36 h time point [2]: 1.55 ± 0.87%
parasites developed into schizonts at the 24 h time point [2]: less than 0.5%
parasitaemia of knockout parasites (PfSR25−) versus wild-type (3D7) ([3]; exposure for 24 h): significantly reduced parasitaemia compared with that of wild-type parasites (3D7)

IC50 (P. falciparum 3D7 [1]; [7]): 120 ± 19.4 nM
Structure (SMILES): COc1cc2nccc(Nc3ccc(Oc4ccccc4)cc3)c2cc1OC.Cl [TCMDC-131917, Cl.COc1cc2nccc(Nc3ccc(Oc4ccccc4)cc3)c2cc1OC]
difference of IC50 between 3D7 and PfSR25− [4]: none of the compounds tested were significantly different between the two strains

IC50 (P. falciparum 3D7 [1]; [8]): 1970 ± 116 nM
Structure (SMILES): Cn1cnc(CCNC(=O)c2cccc(-c3cccc(-c4nc5cc(C(F)(F)F)ccc5[nH]4)c3)c2)c1 [TCMDC-132496, Cn1cnc(CCNC(= O)c2cccc(c2)-c2cccc(c2)-c2nc3cc(ccc3[nH]2)C(F)(F)F)c1]
inhibition of parasite development, strain Dd2 (P. falciparum Dd2): ≤ 50%

Structure (SMILES): Cc1ccc(NC(=O)Nc2ccc(Cl)c(C(F)(F)F)c2)cc1-c1ccc(C(=O)NCCN2CCOCC2)cc1 [TCMDC-133589, Cc1ccc(NC(= O)Nc2ccc(Cl)c(c2)C(F)(F)F)cc1-c1ccc(cc1)C(= O)NCCN1CCOCC1]
IC50 (P. falciparum 3D7 [1]; [8]): 1360 ± 198 nM
inhibition of parasite development, strain Dd2 (P. falciparum Dd2): ≤ 50%

IC50 (P. falciparum 3D7 [1]; [7]): 389 ± 120 nM
Structure (SMILES): COc1cccc(CCNc2nc(NCc3ccccc3)c3cc(OC)c(OC)cc3n2)c1 [TCMDC-135267, COc1cccc(CCNc2nc(NCc3ccccc3)c3cc(OC)c(OC)cc3n2)c1]
effect on parasitaemia compared with the control (P. falciparum 3D7 [5]): did not significantly affect parasitaemia compared with the control
effect on the increase in parasitaemia promoted by melatonin (P. falciparum 3D7 [6]): able to inhibit the increase in parasitaemia partially; also recorded: effective in preventing the proliferative effects of melatonin
effect on the increase in parasitaemia promoted by serotonin (P. falciparum 3D7 [6]): able to inhibit the increase in parasitaemia; also recorded: the most effective at inhibiting the proliferative effects of serotonin
classification on the serotonin/melatonin pathway in the parasite (P. falciparum 3D7 [6]): potential full antagonists of the pathway
ring phase parasites at the 36 h time point [2]: 0.44 ± 0.14%
parasitaemia at the 36 h time point [2]: 1.18 ± 0.42%
parasites developed into schizonts at the 24 h time point [2]: less than 0.5%
effect on erythrocytic cycle progression ([2]; synchronized cultures, added at 0, 12 or 24 h): prevents the progression from trophozoite to mature schizonts, but does not affect the ability of mature schizonts to egress and invade RBCs

Structure (SMILES): CN1CCN(CCCCCNc2c3ccccc3nc3ccccc23)CC1.Cl [TCMDC-137541, Cl.CN1CCN(CCCCCNc2c3ccccc3nc3ccccc23)CC1]
IC50 (P. falciparum 3D7 [1]; [7]): 165 ± 74.7 nM
inhibition of parasite development, strain Dd2 (P. falciparum Dd2): ≤ 50%

Structure (SMILES): CCOc1cc(CC)ccc1C1CCN(CCCCNC(=O)c2ccc(NC(=O)c3ccc(Cl)cc3)cc2)CC1.Cl [TCMDC-138317, Cl.CCOc1cc(CC)ccc1C1CCN(CCCCNC(= O)c2ccc(NC(= O)c3ccc(Cl)cc3)cc2)CC1]
IC50 (P. falciparum 3D7 [1]; read-out: IC50 nM 3D7, Table 2): 80.8 nM
IC50 (P. falciparum 3D7 [1]; [8]): 80.8 ± 25.9 nM
cytotoxic activity in HEK293 cells (HEK293 cells): exhibited cytotoxic activity in HEK293 cells; also recorded: toxic to mammalian HEK293 cells
CC50 (HEK293 cells): 16.6 nM

Structure (SMILES): O=C(/C=C/c1ccc(Cl)c(Cl)c1)NC1CCC(CN2CCC(c3c[nH]c4ccc(O)cc34)CC2)CC1 (stereo not drawn) [TCMDC-139494, Oc1ccc2[nH]cc(C3CCN(CC4CCC(CC4)NC(= O)\C = C\c4ccc(Cl)c(Cl)c4)CC3)c2c1]
IC50 (P. falciparum 3D7 [1]; [8]): 122 ± 21.1 nM
difference of IC50 between 3D7 and PfSR25− [4]: none of the compounds tested were significantly different between the two strains

Structure (SMILES): Cc1[nH]c2c(C)cccc2c1C1CCN(CCC2CCN(C(=O)/C=C/c3ccc(Cl)c(Cl)c3)CC2)CC1 [TCMDC-139803, Cc1[nH]c2c(C)cccc2c1C1CCN(CCC2CCN(CC2)C(= O)\C = C\c2ccc(Cl)c(Cl)c2)CC1]
IC50 (P. falciparum 3D7 [1]; [8]): 91.9 ± 18.1 nM
effect on parasitaemia compared with the control (P. falciparum 3D7 [5]): induced a significant increase in parasitaemia
effect on the increase in parasitaemia promoted by melatonin (P. falciparum 3D7 [6]): able to inhibit the increase in parasitaemia partially
effect on the increase in parasitaemia promoted by serotonin (P. falciparum 3D7 [6]): partially inhibited the increase in parasitaemia promoted by serotonin
difference of IC50 between 3D7 and PfSR25− [4]: none of the compounds tested were significantly different between the two strains

Structure (SMILES): O=C(/C=C/c1c(Cl)cccc1Cl)NC1CCC(CN2CCC(c3c[nH]c4ccccc34)CC2)CC1 (stereo not drawn) [TCMDC-139856, Clc1cccc(Cl)c1\C = C\C(= O)NC1CCC(CN2CCC(CC2)c2c[nH]c3ccccc23)CC1]
IC50 (P. falciparum 3D7 [1]; [8]): 274 ± 31.9 nM
inhibition of parasite development, strain Dd2 (P. falciparum Dd2): ≤ 50%

Structure (SMILES): O=C(/C=C/c1ccc(Cl)c(Cl)c1)N1CCC(CN2CCC(c3c[nH]c4cc(C(F)(F)F)ccc34)CC2)CC1 [TCMDC-139860, FC(F)(F)c1ccc2c(c[nH]c2c1)C1CCN(CC2CCN(CC2)C(= O)\C = C\c2ccc(Cl)c(Cl)c2)CC1]
IC50 (P. falciparum 3D7 [1]; [8]): 65.1 ± 11.6 nM
effect on parasitaemia compared with the control (P. falciparum 3D7 [5]): induced a significant increase in parasitaemia
effect on the increase in parasitaemia promoted by melatonin (P. falciparum 3D7 [6]): able to inhibit the increase in parasitaemia partially
effect on the increase in parasitaemia promoted by serotonin (P. falciparum 3D7 [6]): partially inhibited the increase in parasitaemia promoted by serotonin
difference of IC50 between 3D7 and PfSR25− [4]: none of the compounds tested were significantly different between the two strains
inhibition of parasite development, strain Dd2 (P. falciparum Dd2): ≤ 50%

Structure (SMILES): CC(Cc1ccc(NC(=O)c2ccc(CNCCc3ccccc3)cc2)cc1)NCCc1cccc(Cl)c1.Cl (stereo not drawn) [TCMDC-139867, Cl.CC(Cc1ccc(NC(= O)c2ccc(CNCCc3ccccc3)cc2)cc1)NCCc1cccc(Cl)c1]
IC50 (P. falciparum 3D7 [1]; read-out: IC50 nM 3D7, Table 2): 57.4 nM
IC50 (P. falciparum 3D7 [1]; [8]): 57.4 ± 12.2 nM
cytotoxic activity in HEK293 cells (HEK293 cells): exhibited cytotoxic activity in HEK293 cells
CC50 (HEK293 cells): 1280 nM
difference of IC50 between 3D7 and PfSR25− [4]: none of the compounds tested were significantly different between the two strains

Structure (SMILES): Cc1[nH]c2ccc(O)cc2c1C1CCN(CC2CCN(C(=O)/C=C/c3ccc(Cl)c(Cl)c3)CC2)CC1 [TCMDC-140219, Cc1[nH]c2ccc(O)cc2c1C1CCN(CC2CCN(CC2)C(= O)\C = C\c2ccc(Cl)c(Cl)c2)CC1]
IC50 (P. falciparum 3D7 [1]; [8]): 101 ± 22.9 nM
effect on parasitaemia compared with the control (P. falciparum 3D7 [5]): did not significantly affect parasitaemia compared with the control
effect on the increase in parasitaemia promoted by melatonin (P. falciparum 3D7 [6]): able to inhibit the increase in parasitaemia partially
effect on the increase in parasitaemia promoted by serotonin (P. falciparum 3D7 [6]): able to inhibit the increase in parasitaemia
classification on the serotonin/melatonin pathway in the parasite (P. falciparum 3D7 [6]): potential full antagonists of the pathway

Structure (SMILES): CC[C@H](NC(=O)c1c(CN2CCC(N3CCCCC3)CC2)c(-c2ccccc2)nc2cc(O)ccc12)c1ccccc1 [TCMDC-140381, CC[C@H](NC(= O)c1c(CN2CCC(CC2)N2CCCCC2)c(nc2cc(O)ccc12)-c1ccccc1)c1ccccc1]
reduction of P. falciparum parasitaemia by 50% (P. falciparum 3D7 [1]; at the concentrations tested (0.0019–2 µM), 72 h): could not reduce P. falciparum parasitaemia by 50%
inhibition of parasite development, strain Dd2 (P. falciparum Dd2): ≤ 50%

Structure (SMILES): O=C1Nc2cccc3c2C1(CCCCN1CCC(c2cc4ccncc4[nH]2)CC1)CCC3 (stereo not drawn) [TCMDC-141151, O = C1Nc2cccc3CCCC1(CCCCN1CCC(CC1)c1cc4ccncc4[nH]1)c23]
IC50 (P. falciparum 3D7 [1]; [8]): 459 ± 33.8 nM
inhibition of parasite development, strain Dd2 (P. falciparum Dd2): ≤ 50%

Structure (SMILES): O=c1c(NCCCN(Cc2ccc(F)cc2)c2ccccn2)c(NCc2ccncc2)c1=O [TCMDC-142310, Fc1ccc(CN(CCCNc2c(NCc3ccncc3)c(= O)c2 = O)c2ccccn2)cc1]
IC50 (P. falciparum 3D7 [1]; [8]): 100 ± 23.6 nM
effect on parasitaemia compared with the control (P. falciparum 3D7 [5]): induced a significant increase in parasitaemia
effect on the increase in parasitaemia promoted by melatonin (P. falciparum 3D7 [6]): able to inhibit the increase in parasitaemia partially
effect on the increase in parasitaemia promoted by serotonin (P. falciparum 3D7 [6]): able to inhibit the increase in parasitaemia
classification on the serotonin/melatonin pathway in the parasite (P. falciparum 3D7 [6]): potential partial agonists of this pathway in the parasite

Structure (SMILES): CCCCN(CCCC)CC(O)c1cc(Cl)cc2c1-c1ccc(Cl)cc1/C2=C/c1ccc(Cl)cc1 (stereo not drawn) [lumefantrine]
susceptibility of PfSR25− [3]: increased susceptibility

Structure (SMILES): Clc1ccc2c(N3CCN(CCCN4CCN(c5ccnc6cc(Cl)ccc56)CC4)CC3)ccnc2c1 [piperaquine]
susceptibility of PfSR25− [3]: increased susceptibility
